# Screening results as filed in PubChem BioAssay.
# Shown are actives, neighbours in structure and some others; about 2.1% of the full set was active somewhere.
# PKA-R2B act: activates the human PKA-R2B holoenzyme complex; P22694+P31323; PKA-R2B holoenzyme dissociation, Cy5-IP20 fluorescence polarization; R2B truncated from residue 108, S112A mutant; 0% DMSO only, 100% 113 µM cGMP; activation, % at 11.4 µM; actives 0.079% (n = 340,000); AID 504700;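 active = activation above a cutoff set at the mean over all compounds plus 3 SD, cut at about 18% in these data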;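 note: higher means more holoenzyme dissociation and a rise in polarization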
# dFosB act: enhances mouse delta FosB homodimer DNA binding. AID 493131. actives 0.99% (n = 340,000). purified delta FosB, TAMRA-CDK5 oligo fluorescence polarization; percent of positive-control signal above neutral wells. P13346. activation, % at 25 µM;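 active = mean activation above about 17%, with every replicate also reaching it, limit read from the data, passing the limit was not always enough; inconclusive = only one of the two conditions met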
# PKA-R1A activ: activators of PKA-R1A complex; P00514+P68181; PKA-R1A dissociation, Cy5-IP20 fluorescence polarization; scaled: DMSO 0%, 113 µM cGMP 100%; activation, % at 11.4 µM; actives 0.083% (n = 340,000);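 active = percent activation above the mean of all tested compounds plus 3 SD, cut at about 19% in these data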;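 note: higher means more PKAc released from R1A so a rise in polarization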
# CDK5 p35 inh: CDK5/p35 (human) kinase inhibition; Recombinant CDK5/p35, ADP-Glo luminescence, 60 min; AID 488839; Q00535+Q15078; inhibition, % at 10 µM; actives 0.01% (n = 330,000);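 active = highest replicate inhibition of at least 50% and at least 75% of replicates reaching 50%; inconclusive = only one of the two criteria met; inactive = both criteria failed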;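 note: plate controls were DMSO neutral control for no effect and GW8510 at 10 µM for full effect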
# Target sequence (Q00535 whole entry, looked up): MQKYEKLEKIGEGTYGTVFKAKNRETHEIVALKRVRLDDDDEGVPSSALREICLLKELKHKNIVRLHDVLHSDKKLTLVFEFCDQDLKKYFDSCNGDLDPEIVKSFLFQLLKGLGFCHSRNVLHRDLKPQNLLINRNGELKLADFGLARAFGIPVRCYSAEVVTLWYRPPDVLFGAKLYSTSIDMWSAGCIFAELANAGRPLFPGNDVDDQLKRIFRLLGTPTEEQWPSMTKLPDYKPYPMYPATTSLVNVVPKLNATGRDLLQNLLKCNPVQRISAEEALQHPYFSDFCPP
# Target sequence (Q15078 whole entry, looked up): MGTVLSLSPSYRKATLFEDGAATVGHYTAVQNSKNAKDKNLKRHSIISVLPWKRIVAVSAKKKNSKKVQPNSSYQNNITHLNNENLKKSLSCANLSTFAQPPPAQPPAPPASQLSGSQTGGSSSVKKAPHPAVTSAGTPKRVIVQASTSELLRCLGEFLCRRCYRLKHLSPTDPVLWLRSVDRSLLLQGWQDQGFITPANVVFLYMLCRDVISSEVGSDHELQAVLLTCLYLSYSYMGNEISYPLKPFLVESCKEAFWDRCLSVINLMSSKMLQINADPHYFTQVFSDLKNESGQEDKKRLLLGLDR
# SR-BI DiI-HDL act: SR-BI HDL lipid transfer activation | CHO ldlA[mSR-BI] cells, DiI-HDL uptake fluorescence, 3 h; 100 = double the neutral-control signal | activation, % at 12.5 µM | actives 0.096% (n = 320,000) | AID 504775;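 active = mean replicate activation of at least 60% and every replicate at or above 60%; inconclusive = mean or all-replicate condition met, but not both; inactive = mean below 60% and not all replicates reaching 60%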;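 note: 0% = median plate neutral-control signal and 100% = twice that signal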
#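 Material: SR-BI-overexpressing, LDLR-lacking CHO cells | Dosing: Single compound concentration, delivered by pin transfer | Probe or stimulus: Labelled HDL, 10 µg/mL | Signal: Bottom-read cell fluorescence after medium removal, ex 550/em 595 nm | Schedule: 3 h, 37 °C | Evaluation: HDL uptake via cellular fluorescence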
# SR-BI DiI inh: inhibitors of mouse SR-BI mediated HDL lipid uptake; Q61009; ldlA[mSR-BI] CHO cells, DiI-HDL uptake fluorescence, 3 h; inhibition, % at 12.5 µM; actives 0.96% (n = 320,000);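 active = mean replicate inhibition of at least 70% and a set share of replicates each scoring 70 or more; inconclusive = meets just one of the two criteria; inactive = fails both criteria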;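 note: 0% = median of neutral control wells and 100% = median of positive control wells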
# Active calls of the source: *; ? = inconclusive; . = no result shown.
SMILES,PKA-R2B act,dFosB act,PKA-R1A activ,CDK5 p35 inh,SR-BI DiI-HDL act,SR-BI DiI inh
Cc1ccccc1N(C=O)c1ccccc1C,-2.2,-2.6,-5.3,-0.1,-12.6,12.6
CCc1ccc(OC(C)C(=O)Nc2ccc(S(=O)(=O)Nc3nccs3)cc2)cc1 (stereo not drawn),4.7,-2.2,12.6,-1.0,18.0,-18.1
CCCC1CCC(c2ccc(C(=O)NN)cc2)CC1 (stereo not drawn),-2.4,-11.3,-6.2,-0.8,161.0*,-160.9
COc1ccc([N+](=O)[O-])cc1NC(=O)C(C)N(C)Cc1ccc(Br)cc1 (stereo not drawn),12.3,-7.9,1.2,0.6,-74.9,74.9*
COc1ccc2nc(SCC(=O)NN)cc(C)c2c1,-2.7,1.4,-17.8,1.1,2.7,-2.7
CCC1(C(=O)OC)NC(c2ccco2)C2C(=O)N(c3ccc(C)cc3)C(=O)C21 (stereo not drawn),0.9,-0.2,-8.1,0.6,157.8*,-157.8
CCc1ccc(/C=N/NC(=O)c2cc(C3CC3)nc3ccc(Br)cc23)s1,9.6,-6.1,7.1,-1.2,-87.1,87.1*
O=C(N/N=C/c1cc(Br)cc(Cl)c1O)c1ccc2c(c1)OCO2,-1.4,-3.7,-6.4,-4.0,-132.0,132.0*
CC(C)CN1CC(=O)N2C(c3ccccc3)c3[nH]c4ccccc4c3C[C@H]2C1=O (stereo partly drawn),3.0,-14.0,2.2,1.5,-78.4,78.4*
CC(=O)Nc1ccc(S(=O)(=O)NC2=NCN(c3ccc([N+](=O)[O-])cc3)CN2)cc1,2.2,23.9*,-2.0,1.4,.,-27.6
CC[C@@H](C)[C@H](CNC)NC[C@@H](Cc1cccc2ccccc12)NCCc1cccc(C(F)(F)F)c1,4.8,19.1*,6.3,1.4,38.0,-38.0
CCOc1ccc(-c2nnn(CC(=O)Nc3cc(OC)ccc3OC)n2)cc1OCC,-6.1,2.6,-0.5,0.5,-33.2,33.2
Cc1cc(C(=O)CCC(=O)N(C)CC(=O)Nc2ccccc2Br)c(C)s1,-7.4,0.5,-3.5,-0.4,-9.1,9.1
CSCCC(NS(=O)(=O)c1ccc(C)cc1)C(=O)NCC(C)(C)N1CCOCC1 (stereo not drawn),4.1,6.8,4.4,-0.5,-4.6,4.6
O=C(CNC(=O)c1ccc2c(c1)OCO2)N/N=C/c1cc(Br)ccc1O,1.4,61.7*,6.0,0.5,2.9,-2.9
CSCC[C@H](NC(=O)c1ccc2c(c1)OCO2)c1nnc2ccccn12,-7.8,-2.9,-3.3,.,15.3,-15.3
Cc1nnsc1C(=O)N/N=C/c1ccc2ccccc2c1O,-2.6,-1.6,-1.3,0.7,-126.5,126.4*
COc1ccc2cc(/C=N/O)c(Cl)nc2c1,1.5,9.9,-5.8,1.1,-3.4,3.4
COc1cc2nc(Nc3ccc(C)c(C)c3)nc(N)c2cc1OC,-3.3,105.4*,-18.6,0.2,14.4,-14.4
CNC[C@H]1Oc2ccc(NC(=O)Cc3cn(C)c4ccccc34)cc2CC(=O)N([C@@H](C)CO)C[C@H]1C,-4.2,-4.7,3.0,0.2,-14.5,14.5
CCN=c1scc(C)n1/N=C/c1cc(Br)c(O)c(OC)c1,0.2,-13.9,-4.9,-0.1,-71.7,71.7*
CC(C)Oc1ccccc1/C=N/NC(=O)c1ccccc1Cl,-11.5,2.0,-17.0,-1.2,-77.0,77.0*
Cc1ccc(CNS(=O)(=O)c2cn(C)c(=O)n(C)c2=O)cc1,-12.3,1.4,-6.7,-0.6,12.8,-12.8
Cc1ccc(SCC(=O)N2N=CCC2c2ccccc2)cc1 (stereo not drawn),-7.4,-8.9,-7.0,3.2,12.5,-12.5
CC(=O)Nc1c2c(nn1-c1ccc(F)cc1)CSC2,11.5,3.4,-6.1,-0.1,16.9,-16.9
SMILES,PKA-R2B act,dFosB act,PKA-R1A activ,CDK5 p35 inh,SR-BI DiI-HDL act,SR-BI DiI inh
COc1ccc(CN(C)C(=O)c2cc(S(=O)(=O)N3CCOCC3)ccc2N2CCCC2)cc1,-10.7,-9.0,-10.7,-0.4,5.1,-5.1
CCNc1ccc(C(=O)OCC)cc1NC(=O)c1cccc(S(=O)(=O)N(C)c2ccccc2)c1,0.8,-4.2,12.9,-0.9,-56.7,56.7
COc1cccc(/C=N/NC(=O)c2nc(-c3ccccc3)cc(-c3ccccc3)n2)c1O,4.1,1.3,-16.9,-1.2,-106.0,106.0*
Cc1cc(C)c2c(c1)/C(=N/NC(=S)Nc1ccc(F)cc1)CCC2,-2.2,31.4*,-0.7,-0.5,-53.1,53.1
COCC(=O)N(C)C[C@H]1N[C@@](C)(C(=O)OC)[C@H]2C(=O)N(Cc3ccccc3)C(=O)[C@@H]12,-7.9,0.3,-0.1,-0.1,20.3,-20.3
Cc1ccc(NC(=S)N/N=C/c2c(C)[nH]c3ccccc23)cc1,-13.5,-3.2,2.8,1.5,-102.1,102.1*
COc1ccc(NC(=O)CC(C)n2ccnc2)cc1 (stereo not drawn),-5.5,6.2,0.6,0.3,7.4,-7.4
COc1ccc(/C=C/C(O)=C(\C#N)c2nnc(N3CCOCC3)n2-c2ccccc2)cc1OC,-8.5,-8.7,5.3,1.3,-75.4,75.5*
Cc1ccc(-c2noc(CCC(=O)Nc3ccccc3C)n2)cc1,-0.4,2.3,-1.6,-4.9,-20.1,20.1
Cc1ccc(S(=O)(=O)N2CCC(C(N)=O)CC2)cc1[N+](=O)[O-],-7.2,4.2,10.8,2.0,13.7,-13.7
CCOC(=O)Oc1c(OC)cc(C(=O)O[C@@H]2C[C@@H]3CN4CCc5c([nH]c6cc(OC)ccc56)[C@H]4C[C@@H]3[C@H](C(=O)OC)[C@H]2OC)cc1OC,3.1,29.3*,-3.2,-0.2,-69.8,69.8
COc1ccc(C(=O)c2ccc(N3CCOCC3)c([N+](=O)[O-])c2)cc1,-5.9,-1.3,-5.7,0.3,-79.5,79.5*
CCOC(=O)c1c(NC(=S)Nc2ccccc2)sc2c1CC(C)(C)SC2,-7.5,-8.1,3.5,0.6,-95.3,95.3*
Cc1[nH]c2ccccc2c1N=Nc1ccc(F)cc1,-9.8,-13.1,-11.4,-0.7,-83.1,83.1*
c1ccc(-c2ccc3c(c2)c2c4n3CCN=C4CCC2)cc1,-4.5,-13.2,0.2,0.2,-26.4,26.4
C[C@H](NC(=O)N1CCn2c1nc1ccccc12)C(=O)NCCc1ccccc1,-10.9,-9.0,17.1,0.3,-0.9,0.9
CCN1CCN(c2ccc(S(=O)(=O)N3CCOCC3)cc2NC(=O)c2ccc(C(F)(F)F)cc2)CC1,-6.8,-12.4,-12.9,-1.1,29.6,-29.6
COc1cc(N/N=C(\C)c2ccc(N)cc2)nc(-c2ccccc2)n1,-0.8,-10.7,-0.8,-0.8,-78.9,78.9*
CCCc1cc(=O)oc2cc(OCc3ccc(C(=O)O)cc3)ccc12,-8.9,-1.4,3.8,0.7,10.5,-10.5
